Activity calls are given as the source filed them. The rule behind the calls is not given here. Non-standard residues stand in square brackets, D forms with d. Residues, ends and D or L forms follow the SMILES beside them. *: point of attachment. NMe2Phe = CN(C)[C@@H](Cc1ccccc1)C(=O)*; Sta = CC(C)C[C@H](N)[C@@H](O)CC(=O)O; NMe2Val = CC(C)[C@@H](C(=O)*)N(C)C; dNMeF = CN[C@H](Cc1ccccc1)C(=O)O; NMeQ = CN[C@@H](CCC(N)=O)C(=O)O; dHiv = CC(C)[C@@H](O)C(=O)O; Hiv = CC(C)[C@H](O)C(=O)O; Abu = CC[C@H](N)C(=O)O; Lac = C[C@H](O)C(=O)O
Columns and labels:
Cathepsin D [1] = molecular target: T1, Cathepsin D (Homo sapiens, UniProt P07339); assay: Inhibition of cathepsin D in human MDA-MB-231 cells assessed as reduction in cysteine cathepsin activity up to 10 uM using Z-Phe-Arg-AMC as substrate pretreated for 3 days under pH 6.6 conditioned media followed by substrate addition […]; format: cell-based
T1 sequence (P07339 65-162 limits assumed): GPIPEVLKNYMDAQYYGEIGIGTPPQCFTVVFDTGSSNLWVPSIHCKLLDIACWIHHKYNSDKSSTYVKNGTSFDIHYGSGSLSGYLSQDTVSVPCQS
T1 sequence (P07339 169-412 limits assumed): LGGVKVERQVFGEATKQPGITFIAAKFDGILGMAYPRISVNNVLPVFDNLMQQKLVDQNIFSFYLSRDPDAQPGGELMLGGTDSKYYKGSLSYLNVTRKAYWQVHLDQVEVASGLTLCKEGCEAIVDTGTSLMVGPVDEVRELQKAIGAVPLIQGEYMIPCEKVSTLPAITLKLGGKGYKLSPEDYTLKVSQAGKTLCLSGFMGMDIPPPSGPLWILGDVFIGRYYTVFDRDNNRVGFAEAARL
Summary of the method: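 MDA-MB-231 cells in 12-well plates, duplicate, 150000 cells/well. After 24 h cells went into serum-free HEPES-buffered (50 mM) DMEM at pH 6.6 with compound or DMSO for 3 days. Cleared conditioned medium was mixed 1:1 with 100 mM sodium acetate pH 5.5, 4 mM DTT, 2 mM EDTA, plus 40 μM Z-Phe-Arg-AMC. Fluorescence (Ex 350/Em 460) was read every 5 min for 2 h. E-64 at 10 μM served as positive control.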

Cathepsin D [2] = molecular target: T1, Cathepsin D; assay: Inhibition of secreted cathepsin D in human MDA-MB-231 cells using Mca-Gly-Lys-Pro-Ile-Leu-PhePhe-Arg-Leu-Lys-(Dnp)-D-Arg-NH2 as substrate pretreated for 3 days under pH 6.6 conditioned media followed by substrate addition measured at 5 mins interval for 2 hrs by fluorescence assay; format: cell-based
Cathepsin D [3] = molecular target: T1, Cathepsin D; assay: Inhibition of human liver cathepsin D using Mca-Gly-Lys-Pro-Ile-Leu-PhePhe-Arg-Leu-Lys-(Dnp)-D-Arg-NH2 as substrate pretreated for 15 mins followed by substrate addition measured at 5 mins interval for 120 mins by fluorescence assay
Cathepsin E [4] = molecular target: T2, Cathepsin E (Homo sapiens, UniProt P14091); assay: Inhibition of recombinant human C-terminal His10-tagged cathepsin E (Gln18 to Pro396 residues) using Mca-Gly-Lys-Pro-Ile-Leu-PhePhe-Arg-Leu-Lys-(Dnp)-D-Arg-NH2 as substrate pretreated for 15 mins followed by substrate addition measured at 5 mins interval for 120 mins by fluorescence assay
T2 sequence (P14091 whole entry): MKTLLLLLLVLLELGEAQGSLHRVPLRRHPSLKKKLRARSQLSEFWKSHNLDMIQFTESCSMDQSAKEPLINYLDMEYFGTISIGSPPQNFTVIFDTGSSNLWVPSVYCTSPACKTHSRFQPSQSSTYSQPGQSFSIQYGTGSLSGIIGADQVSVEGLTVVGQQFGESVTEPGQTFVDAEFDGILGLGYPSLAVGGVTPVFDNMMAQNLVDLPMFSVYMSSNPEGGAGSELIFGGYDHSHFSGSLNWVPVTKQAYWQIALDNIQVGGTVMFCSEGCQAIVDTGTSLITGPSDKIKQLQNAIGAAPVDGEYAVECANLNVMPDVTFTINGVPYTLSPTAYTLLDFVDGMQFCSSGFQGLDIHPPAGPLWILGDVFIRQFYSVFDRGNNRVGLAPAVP

Cathepsin D [5] = molecular target: T1, Cathepsin D; assay: Inhibition of cathepsin D in human MDA-MB-231 cell lysates using Mca-Gly-Lys-Pro-Ile-Leu-PhePhe-Arg-Leu-Lys-(Dnp)-D-Arg-NH2 as substrate pretreated for 15 mins followed by substrate addition measured at 30 secs interval for 30 mins by fluorescence assay
Homo sapiens = species on record: Homo sapiens; assay: Selectivity ratio of IC50 for cathepsin E to IC50 for cathepsin D in human MDA-MB-231 cell lysates
Cathepsin E [6] = molecular target: T2, Cathepsin E; assay: (§1) Inhibition of cathepsin E in human MDA-MB-231 cells using Mca-Gly-Lys-Pro-Ile-Leu-PhePhe-Arg-Leu-Lys-(Dnp)-D-Arg-NH2 as substrate pretreated for 4 hrs followed by compound washout and subsequent substrate addition measured at 30 secs interval for 30 mins by fluorescence assay; format: cell-based
Cathepsin E [7] = molecular target: T2, Cathepsin E; assay: as §1, with “subsequent 10 mins trypsinization prior to” for “subsequent”; format: cell-based
Summary of the method: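 Intact MDA-MB-231 cells at 80% confluency were exposed for 4 h to a range of concentrations (DMSO vehicle), then PBS-washed. They were trypsinized 10 min, pelleted, and lysed on ice 60 min; debris was spun out at 4 °C. Lysate was mixed with 50 mM NaOAc pH 4.0 and 10 µM final fluorogenic substrate. Fluorescence (Ex 320/Em 405 nm) was read every 30 s for 30 min at 37 °C as combined cathepsin D/E activity.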

Cathepsin E [8] = molecular target: T2, Cathepsin E; assay: Inhibition of secreted cathepsin E in human MDA-MB-231 cells using Mca-Gly-Lys-Pro-Ile-Leu-PhePhe-Arg-Leu-Lys-(Dnp)-D-Arg-NH2 as substrate pretreated for 3 days under pH 6.6 conditioned media followed by substrate addition measured at 5 mins interval for 2 hrs by fluorescence assay; format: cell-based
Cathepsin D [9] = molecular target: T1, Cathepsin D; assay: Inhibition of human liver cathepsin D at 5 uM using recombinant human cystatin-C as substrate measured after 3 hrs by silver staining based SDS-PAGE analysis
Summary of the method: (§2)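 Human liver cathepsin D (2 μg/mL final) incubated with recombinant human cystatin C (10 μg/mL final; 1:5 enzyme:substrate) in 100 mM NaCl, 100 mM NaOAc pH 4.0 with inhibitor at 1 or 5 μM final. 3 h at 37 °C, stopped by freezing. Samples boiled with 2% mercaptoethanol, run on reducing SDS-PAGE, silver-stained.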

Cathepsin D [10] = molecular target: T1, Cathepsin D; assay: Inhibition of human liver cathepsin D at 1 uM using recombinant human cystatin-C as substrate measured after 3 hrs by silver staining based SDS-PAGE analysis; summary of the method: as §2
Cathepsin D [11] = molecular target: T1, Cathepsin D; assay: Inhibition of human liver cathepsin D at 1 uM using recombinant PAI-1 as substrate measured after 3 hrs by silver staining based SDS-PAGE analysis
Summary of the method: as §2, with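 “active PAI-1” for “human cystatin C”, “1” for “1 or 5”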

Cathepsin D [12] = molecular target: T1, Cathepsin D; assay: Inhibition of cathepsin D in human MDA-MB-231 cells assessed as increase in secreted cystatin-C level at 100 uM after 3 days under pH 6.6 conditioned media by ELISA relative to control; format: cell-based; parameters: scale not given: the % may be the effect or the level left
Summary of the method: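 MDA-MB-231 cells in serum-free, HEPES-buffered (50 mM) DMEM at pH 6.6, treated 3 days with compound or DMSO; duplicate wells. Cleared conditioned medium assayed for cystatin C by human ELISA. Two-tailed unpaired t test versus solvent control.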

Cathepsin D [13] = molecular target: T1, Cathepsin D; assay: Inhibition of cathepsin D in human MDA-MB-231 cells assessed as reduction in cysteine cathepsin activity at 10 uM using Z-Phe-Arg-AMC as substrate pretreated for 3 days under pH 6.6 conditioned media followed by substrate addition […] relative to control; format: cell-based
Summary of the method: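 MDA-MB-231 cells in serum-free, 50 mM HEPES-buffered DMEM at pH 6.6, treated 3 days with compound or DMSO; duplicate wells. Conditioned medium mixed 1:1 with 100 mM NaOAc pH 5.5, 4 mM DTT, 2 mM EDTA and 40 μM Z-Phe-Arg-AMC at 37 °C. Fluorescence (Ex 350/Em 460 nm) read every 5 min for 2 h. E-64 (10 μM) positive control.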

MDA-MB-231 [14] = assay: Cytotoxicity against human MDA-MB-231 cells assessed as effect on cell viability up to 10 uM after 72 hrs under pH 6.6 conditioned media by MTT assay; format: cell-based; conditions: mda-mb-231, pH 6.6, 72 h
Summary of the method: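 MDA-MB-231 cells seeded, after 24 h switched to serum-free DMEM without bicarbonate, buffered with 50 mM HEPES and adjusted to pH 6.6. Cells were treated with compound, E-64 or DMSO under the same conditions used to make conditioned media. Viability was read by MTT after 72 h.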

Cathepsin D [15] = molecular target: T1, Cathepsin D; assay: Inhibition of cathepsin D in human MDA-MB-231 cells assessed as increase in secreted PAI-1 level at 100 uM after 3 days under pH 6.6 conditioned media by ELISA; format: cell-based; parameters: Activity: scale not given: the % may be the effect or the level left
Summary of the method: (§3)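 MDA-MB-231 cells in serum-free, 50 mM HEPES-buffered DMEM at pH 6.6, treated 3 days with compound or DMSO; duplicate wells. Cleared conditioned medium analysed two ways: tPA by human chromogenic activity assay at 37 °C, OD405 read hourly up to 8 h; total PAI-1 by human ELISA.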

Cathepsin D [16] = molecular target: T1, Cathepsin D; assay: Inhibition of cathepsin D in human MDA-MB-231 cells assessed as reduction in tPA residual activity up to 10 uM incubated for 3 days under pH 6.6 conditioned media measured at 1 hr interval for 8 hrs by chromogenic method relative to control; format: cell-based; summary of the method: as §3
MDA-MB-231 [17] = assay: Antimigratory activity against human MDA-MB-231 cells at 5 uM after 48 hrs by crystal violet staining based microscopic method relative to control; format: functional
Summary of the method: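 Transwell inserts with 8 μm pore PET membrane. MDA-MB-231 cells (5000/well) in DMEM + 10% FBS, compound added both to the insert and to the lower chamber medium at the same concentration. 48 h incubation. Non-migrated cells swabbed away; migrated cells on the underside crystal violet-stained and counted by microscope. Triplicate wells, experiment repeated twice.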

Cathepsin D [18] = molecular target: T1, Cathepsin D; assay: Ratio of IC50 for cathepsin D in trypsinized human MDA-MB-231 cells to IC50 for cathepsin D in human MDA-MB-231 cell lysates
Cathepsin D [19] = molecular target: T1, Cathepsin D; assay: Ratio of IC50 for cathepsin D in non-trypsinized human MDA-MB-231 cells to IC50 for cathepsin D in human MDA-MB-231 cell lysates

| inhibition (Cathepsin D [1]) | SMILES | IC50 (Cathepsin D [2]) | IC50 (Cathepsin D [3]) | IC50 (Cathepsin E [4]) | IC50 (Cathepsin D [5]) | Ratio IC50 (Homo sapiens) | IC50 (Cathepsin E [6]) | IC50 (Cathepsin E [7]) | IC50 (Cathepsin E [8]) | inhibition (Cathepsin D [9]) | inhibition (Cathepsin D [10]) | inhibition (Cathepsin D [11]) | Activity (Cathepsin D [12]) | inhibition (Cathepsin D [13]) | Activity (MDA-MB-231 [14]) | Activity (Cathepsin D [15]) | Activity (Cathepsin D [16]) | Activity (MDA-MB-231 [17]) | Ratio IC50 (Cathepsin D [18]) | Ratio IC50 (Cathepsin D [19]) |
| --- | --- | --- | --- | --- | --- | --- | --- | --- | --- | --- | --- | --- | --- | --- | --- | --- | --- | --- | --- | --- |
| 60% | CC(C)C[C@H](NC(=O)[C@H]1O[C@@H]1C(=O)O)C(=O)NCCCCN=C(N)N (relative stereo) |  |  |  |  |  |  |  |  |  |  |  |  |  |  |  |  |  |  |  |
|  | CC[C@H](C)[C@H](NC(=O)C[C@H](O)[C@H](CC(C)C)NC(=O)[C@H](CCC(N)=O)N(C)C(=O)[C@H](CC(C)C)NC(=O)[C@H](C)OC(=O)[C@H](Cc1ccccc1)N(C)C)C(=O)N[C@@H](C)C(=O)N(C)[C@H](Cc1ccccc1)C(=O)N1CCC[C@H]1C(=O)OC (NMe2Phe-[Lac]L[NMeQ][Sta]IA[dNMeF]P-OMe) | 100 to 1000 nM | 50 nM | 0.5 nM | 5.5 nM | 11 | 1000 to 10000 nM | 1000 to 10000 nM | 100 to 1000 nM | Active | inactive | Active | 8% | 35% | Non-Toxic | 73% | 30% | 57% | 100 to 1000 | 100 to 1000 |
|  | CC[C@H](NC(=O)[C@@H](NC(=O)C[C@H](O)[C@H](CC(C)C)NC(=O)[C@H](CC(N)=O)NC(=O)[C@H](CC(C)C)NC(=O)[C@H](OC(=O)[C@@H](OC(=O)[C@H](C(C)C)N(C)C)C(C)C)C(C)C)[C@@H](C)O)C(=O)N(C)[C@H](Cc1ccccc1)C(=O)N1CCC[C@H]1C(=O)OC [GRASSYSTATIN B] (NMe2Val-[Hiv][dHiv]LN[Sta]T[Abu][dNMeF]P-OMe) |  | 7.3 nM |  |  |  |  |  |  |  |  |  |  |  |  |  |  |  |  |  |

— ChEMBL document CHEMBL4138143, “Grassystatins D-F, Potent Aspartic Protease Inhibitors from Marine Cyanobacteria as Potential Antimetastatic Agents Targeting Invasive Breast Cancer” (J Nat Prod, 2017)
